Laboratory results as given in ChEMBL document CHEMBL1275331, “Discovery of a novel 5-HT(3) antagonist/5-HT(1A) agonist 3-amino-5,6,7,8-tetrahydro-2-{4-[4-(quinolin-2-yl)piperazin-1-yl]butyl}quinazolin-4(3H)-one (TZB-30878) as an orally bioavailable agent for irritable bowel syndrome” (J Med Chem, 2010).
The source made the active and inactive calls. The rule behind the calls is not given here.

Legend:
[1] = target: Adenosine receptor A1 (Homo sapiens, UniProt P30542); experiment: Displacement of [3H]DPCPX from human recombinant adenosine A1 receptor
[2] = Drug level in Sprague-Dawley rat blood at 3 mg/kg, po after 4 hrs by HPLC analysis; assay type: ADME, organism-based; design: dose 3 mg/kg, route oral; settings: whole blood, read-out: Drug uptake
Outline: (§1)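 Total compound concentration was measured in brain and blood at 2, 4 and 8 h after a single oral 3 mg/kg dose. Brain/blood ratio was also derived. Values are mean ± SD of three rats.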

[3] = target: Sodium-dependent dopamine transporter (Homo sapiens, UniProt Q01959); experiment: Displacement of [3H]BTCP from human recombinant DAT
[4] = target: Muscarinic acetylcholine receptor M2 (Homo sapiens, UniProt P08172); experiment: Displacement of [3H]AF-DX384 from human recombinant muscarinic M2 receptor
[5] = target: 5-hydroxytryptamine receptor 2A (Rattus norvegicus, UniProt P14842); experiment: Inhibition of rat 5HT2 receptor
[6] = target: Muscarinic acetylcholine receptor M3 (Homo sapiens, UniProt P20309); experiment: Displacement of [3H]4-DAMP from human recombinant muscarinic M3 receptor
[7] = target: Neuromedin-K receptor (Homo sapiens, UniProt P29371); experiment: Displacement of [3H]SR142801 from human recombinant NK3 receptor
[8] = Ratio of drug level in brain to blood in Sprague-Dawley rat at 3 mg/kg, po after 4 hrs; assay type: ADME, organism-based; design: dose 3 mg/kg, route oral
Outline: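 Rats dosed 3 mg/kg orally; total compound levels measured in brain and blood at 2, 4 and 8 h, brain/blood ratio derived. Mean ± SD of three rats.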

[9] = target: 5-hydroxytryptamine receptor 4 (Cavia porcellus, UniProt O70528); experiment: Inhibition of guinea pig 5HT4 receptor
[10] = target: Kappa-type opioid receptor (Cavia porcellus, UniProt P41144); experiment: Displacement of [3H]U69593 from guinea pig cerebellum kappa opioid receptor; assay type: tissue-based
[11] = target: Adenosine receptor A3 (Homo sapiens, UniProt P0DMS8); experiment: Displacement of [125I]AB-MECA from human recombinant adenosine A3 receptor
[12] = target: Neuropeptide Y receptor type 1 (Homo sapiens, UniProt P25929); experiment: Displacement of [125I]peptide YY from NPY1 receptor in human SK-N-MC cells; assay type: cell-based
[13] = target: Adrenergic receptor alpha-1 (Rattus norvegicus, UniProt P15823+P23944+P43140); experiment: Displacement of [3H]prazosin from rat cerebral cortex alpha1 adrenergic receptor; assay type: tissue-based
[14] = Drug level in Sprague-Dawley rat brain at 3 mg/kg, po after 4 hrs by HPLC analysis; assay type: ADME, organism-based; design: dose 3 mg/kg, route oral; settings: read-out: Drug uptake; outline: as §1
[15] = target: Neuropeptide Y receptor type 2 (Homo sapiens, UniProt P49146); experiment: Displacement of [125I]peptide YY from NPY2 receptor in human KAN-TS cells; assay type: cell-based
[16] = target: Sodium-dependent noradrenaline transporter (Homo sapiens, UniProt P23975); experiment: Displacement of [3H]nisoxetine from human recombinant NET
[17] = Displacement of [3H]GABA from rat cerebral cortex GABA(A) receptor; assay type: tissue-based
[18] = tested on: Rattus norvegicus; experiment: Reduction in wrap restraint stress-induced defecation in WAY-100635-treated rat diarrhea-predominant irritable bowel syndrome model at 0.3 to 3 mg/kg, ip administered 20 mins following addition of 5HT1A receptor antagonist WAY-100635; assay type: functional, organism-based
Outline: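 Rats received saline (with diluted HCl) or WAY-100635 sc; 20 min later compound or vehicle ip. Five minutes after, lightly anesthetized rats were wrapped for 1 h and feces counted. n = 8 per group, mean (SD); Wilcoxon and nonparametric Dunnett's tests.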

[19] = tested on: Rattus norvegicus; experiment: […] activity in rat assessed as inhibition of 5HT-induced bradycardia at 10 ug/kg, iv by von Benzold-Jarisch reflex assay; assay type: functional
[20] = target: T1, 5-hydroxytryptamine receptor 1A (Homo sapiens, UniProt P08908); experiment: Displacement of 8-hydroxy-[3H]DPAT from human recombinant 5HT1A receptor
T1 sequence (P08908 whole entry): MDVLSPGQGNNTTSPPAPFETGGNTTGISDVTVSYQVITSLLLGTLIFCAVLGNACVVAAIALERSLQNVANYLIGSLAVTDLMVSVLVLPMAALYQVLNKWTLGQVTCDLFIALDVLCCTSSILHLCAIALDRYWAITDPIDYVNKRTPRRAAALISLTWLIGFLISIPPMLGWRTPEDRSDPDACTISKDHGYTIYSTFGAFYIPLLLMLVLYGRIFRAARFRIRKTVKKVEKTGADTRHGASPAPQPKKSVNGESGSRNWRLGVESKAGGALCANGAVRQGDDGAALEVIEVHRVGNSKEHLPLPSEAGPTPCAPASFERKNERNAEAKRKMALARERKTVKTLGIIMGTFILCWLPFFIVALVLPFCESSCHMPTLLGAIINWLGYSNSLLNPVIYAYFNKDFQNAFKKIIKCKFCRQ

[21] = target: T2, 5-hydroxytryptamine receptor 3A (Cavia porcellus) (UniProt O70212); experiment: Inhibition of 5HT3 receptor-mediated contraction of guinea pig ileum at 1 umol/L after 20 mins relative to control; assay type: tissue-based
T2 sequence (whole entry): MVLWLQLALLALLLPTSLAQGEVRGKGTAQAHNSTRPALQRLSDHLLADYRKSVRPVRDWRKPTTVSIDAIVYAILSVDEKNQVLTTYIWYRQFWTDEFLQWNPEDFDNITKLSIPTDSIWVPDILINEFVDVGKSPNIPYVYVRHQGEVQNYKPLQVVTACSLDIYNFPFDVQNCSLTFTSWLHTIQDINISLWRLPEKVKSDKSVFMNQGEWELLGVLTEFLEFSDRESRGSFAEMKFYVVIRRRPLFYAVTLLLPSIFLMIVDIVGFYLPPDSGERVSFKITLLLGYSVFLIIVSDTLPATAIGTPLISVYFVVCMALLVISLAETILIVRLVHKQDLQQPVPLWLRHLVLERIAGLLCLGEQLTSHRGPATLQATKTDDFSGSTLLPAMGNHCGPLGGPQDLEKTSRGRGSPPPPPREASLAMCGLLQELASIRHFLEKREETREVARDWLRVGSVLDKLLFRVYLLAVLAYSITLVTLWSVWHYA
Outline: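 Ileum strips in Tyrode solution at 37 °C, gassed 5% CO2/95% O2, isotonic contractions under 1 g load. After at least 3 stable contractions to 10 μM 2-methyl-5-HT, tissue exposed to compound or DMSO vehicle for 20 min, then 10 μM 2-methyl-5-HT re-added; contraction expressed as % inhibition of control.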

[22] = tested on: Rattus norvegicus; experiment: Effect on 5HT1A receptor-mediated hypothermic effect in rat assessed as change in rectal temperature at 10 mg/kg, iv after 30 mins; assay type: functional, organism-based; design: dose 10 mg/kg
Outline: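 Rats were conditioned over 2 weeks and acclimated to the cage for 1 h before dosing (vehicle: saline with diluted HCl). Rectal temperature was recorded with a thermistor probe inserted 3 cm, before and 30 min after administration. The change in temperature was reported.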

Sequence of Adenosine receptor A3 (P0DMS8 whole entry): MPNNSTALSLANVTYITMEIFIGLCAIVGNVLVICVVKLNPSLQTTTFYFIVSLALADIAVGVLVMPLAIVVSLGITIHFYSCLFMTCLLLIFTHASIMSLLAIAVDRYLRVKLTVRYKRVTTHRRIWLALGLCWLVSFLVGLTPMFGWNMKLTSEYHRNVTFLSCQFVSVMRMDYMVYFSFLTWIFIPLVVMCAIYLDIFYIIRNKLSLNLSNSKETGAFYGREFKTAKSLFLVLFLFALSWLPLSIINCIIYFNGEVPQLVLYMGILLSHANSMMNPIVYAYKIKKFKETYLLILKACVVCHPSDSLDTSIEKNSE
Sequence of Kappa-type opioid receptor (P41144 whole entry): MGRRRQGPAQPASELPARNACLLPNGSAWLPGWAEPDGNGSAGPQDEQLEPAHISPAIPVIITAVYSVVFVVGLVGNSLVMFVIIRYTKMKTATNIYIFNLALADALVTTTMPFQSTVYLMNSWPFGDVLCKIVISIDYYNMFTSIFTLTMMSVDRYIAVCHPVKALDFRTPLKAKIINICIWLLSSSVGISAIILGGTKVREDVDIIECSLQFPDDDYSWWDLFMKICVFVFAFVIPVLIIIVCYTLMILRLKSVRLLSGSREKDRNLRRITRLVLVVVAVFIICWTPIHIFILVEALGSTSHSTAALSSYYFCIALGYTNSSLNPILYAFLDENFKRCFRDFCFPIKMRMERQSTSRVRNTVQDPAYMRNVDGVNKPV
Sequence of Muscarinic acetylcholine receptor M2 (P08172 whole entry): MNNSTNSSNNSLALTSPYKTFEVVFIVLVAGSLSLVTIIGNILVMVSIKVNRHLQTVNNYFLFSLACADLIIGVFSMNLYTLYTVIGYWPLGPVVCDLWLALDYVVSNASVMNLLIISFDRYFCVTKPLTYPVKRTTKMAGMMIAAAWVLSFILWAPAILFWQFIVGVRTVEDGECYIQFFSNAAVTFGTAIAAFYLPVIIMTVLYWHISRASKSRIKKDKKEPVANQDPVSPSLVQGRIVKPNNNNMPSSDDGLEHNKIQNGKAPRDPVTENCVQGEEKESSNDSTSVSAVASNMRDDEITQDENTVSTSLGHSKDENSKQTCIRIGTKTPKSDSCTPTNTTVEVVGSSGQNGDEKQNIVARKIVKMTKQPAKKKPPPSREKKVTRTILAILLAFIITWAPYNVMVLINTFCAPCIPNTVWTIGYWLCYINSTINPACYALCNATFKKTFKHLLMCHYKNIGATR
Sequence of Neuropeptide Y receptor type 2 (P49146 whole entry): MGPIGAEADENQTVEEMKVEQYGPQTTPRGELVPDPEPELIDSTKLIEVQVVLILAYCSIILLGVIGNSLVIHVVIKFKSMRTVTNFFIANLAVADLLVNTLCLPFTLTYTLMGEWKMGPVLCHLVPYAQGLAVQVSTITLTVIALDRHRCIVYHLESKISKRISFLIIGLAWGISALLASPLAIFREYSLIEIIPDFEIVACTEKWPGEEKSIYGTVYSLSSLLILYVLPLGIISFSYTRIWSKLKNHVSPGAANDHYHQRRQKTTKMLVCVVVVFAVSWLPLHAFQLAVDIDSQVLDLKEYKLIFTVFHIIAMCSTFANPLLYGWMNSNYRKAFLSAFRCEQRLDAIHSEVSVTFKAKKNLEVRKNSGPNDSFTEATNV
Sequence of Sodium-dependent noradrenaline transporter (P23975 whole entry): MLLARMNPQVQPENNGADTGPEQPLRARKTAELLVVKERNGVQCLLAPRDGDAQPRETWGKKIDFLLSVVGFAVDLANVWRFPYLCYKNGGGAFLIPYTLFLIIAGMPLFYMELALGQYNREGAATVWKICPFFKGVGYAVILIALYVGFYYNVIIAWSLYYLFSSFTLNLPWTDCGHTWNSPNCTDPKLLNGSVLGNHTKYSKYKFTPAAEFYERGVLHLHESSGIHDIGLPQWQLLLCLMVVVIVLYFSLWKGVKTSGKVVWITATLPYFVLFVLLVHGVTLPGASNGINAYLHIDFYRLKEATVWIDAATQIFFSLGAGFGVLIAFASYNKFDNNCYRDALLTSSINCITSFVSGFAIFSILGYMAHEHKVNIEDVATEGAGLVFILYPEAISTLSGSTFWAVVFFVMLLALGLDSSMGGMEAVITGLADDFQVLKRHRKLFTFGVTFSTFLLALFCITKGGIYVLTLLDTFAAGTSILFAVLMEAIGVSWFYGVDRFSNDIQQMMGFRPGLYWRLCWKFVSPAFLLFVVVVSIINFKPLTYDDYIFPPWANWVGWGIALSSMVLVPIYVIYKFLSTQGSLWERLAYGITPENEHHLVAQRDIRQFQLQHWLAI
Sequence of Adenosine receptor A1 (P30542 whole entry): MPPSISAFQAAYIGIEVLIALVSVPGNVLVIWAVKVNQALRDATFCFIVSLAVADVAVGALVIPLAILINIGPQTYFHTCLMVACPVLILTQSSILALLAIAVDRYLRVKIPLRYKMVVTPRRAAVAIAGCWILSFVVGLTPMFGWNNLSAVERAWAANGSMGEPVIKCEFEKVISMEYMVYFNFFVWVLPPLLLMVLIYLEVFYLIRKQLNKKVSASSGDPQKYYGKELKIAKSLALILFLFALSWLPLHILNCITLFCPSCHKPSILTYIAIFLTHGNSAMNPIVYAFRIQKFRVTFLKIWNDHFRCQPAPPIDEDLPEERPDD
Sequence of Neuropeptide Y receptor type 1 (P25929 whole entry): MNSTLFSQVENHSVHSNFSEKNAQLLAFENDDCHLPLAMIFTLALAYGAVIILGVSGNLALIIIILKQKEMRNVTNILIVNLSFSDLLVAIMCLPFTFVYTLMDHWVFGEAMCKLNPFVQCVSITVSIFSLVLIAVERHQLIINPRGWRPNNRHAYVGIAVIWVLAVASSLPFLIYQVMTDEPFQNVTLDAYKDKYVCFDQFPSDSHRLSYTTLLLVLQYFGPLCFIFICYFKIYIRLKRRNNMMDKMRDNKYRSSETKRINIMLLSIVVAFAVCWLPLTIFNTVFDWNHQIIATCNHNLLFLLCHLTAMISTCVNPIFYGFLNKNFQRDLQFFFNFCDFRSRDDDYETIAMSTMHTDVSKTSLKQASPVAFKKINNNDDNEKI
Sequence of Sodium-dependent dopamine transporter (Q01959 whole entry): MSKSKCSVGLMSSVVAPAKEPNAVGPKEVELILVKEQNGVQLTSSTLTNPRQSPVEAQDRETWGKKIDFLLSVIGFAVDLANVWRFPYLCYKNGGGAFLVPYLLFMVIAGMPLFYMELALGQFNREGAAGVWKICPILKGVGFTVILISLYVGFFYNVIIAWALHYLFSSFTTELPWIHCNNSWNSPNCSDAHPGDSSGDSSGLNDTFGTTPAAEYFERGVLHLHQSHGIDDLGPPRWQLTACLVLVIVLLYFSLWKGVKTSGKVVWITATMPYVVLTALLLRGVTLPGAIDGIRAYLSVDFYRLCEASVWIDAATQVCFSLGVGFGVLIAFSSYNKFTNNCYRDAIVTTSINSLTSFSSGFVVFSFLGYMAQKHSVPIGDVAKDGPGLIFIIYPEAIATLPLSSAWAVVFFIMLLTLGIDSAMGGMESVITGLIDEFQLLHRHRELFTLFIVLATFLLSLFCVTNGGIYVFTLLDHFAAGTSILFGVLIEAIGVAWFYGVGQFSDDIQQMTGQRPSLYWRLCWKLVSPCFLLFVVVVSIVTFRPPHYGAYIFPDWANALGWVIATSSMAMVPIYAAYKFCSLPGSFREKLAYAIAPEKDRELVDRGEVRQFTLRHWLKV
Sequence of 5-hydroxytryptamine receptor 4 (O70528 whole entry): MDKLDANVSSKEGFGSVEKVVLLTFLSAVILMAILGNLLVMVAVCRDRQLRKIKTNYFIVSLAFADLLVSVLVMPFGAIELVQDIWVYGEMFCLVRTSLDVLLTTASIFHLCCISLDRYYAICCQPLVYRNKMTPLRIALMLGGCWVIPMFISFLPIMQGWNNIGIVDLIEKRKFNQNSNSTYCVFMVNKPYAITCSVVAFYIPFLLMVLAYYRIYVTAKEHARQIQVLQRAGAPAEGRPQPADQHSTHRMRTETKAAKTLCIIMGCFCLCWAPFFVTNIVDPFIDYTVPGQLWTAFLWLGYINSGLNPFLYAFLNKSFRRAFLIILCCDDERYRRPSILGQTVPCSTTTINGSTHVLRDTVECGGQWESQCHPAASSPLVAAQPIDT
Sequence of Muscarinic acetylcholine receptor M3 (P20309 whole entry): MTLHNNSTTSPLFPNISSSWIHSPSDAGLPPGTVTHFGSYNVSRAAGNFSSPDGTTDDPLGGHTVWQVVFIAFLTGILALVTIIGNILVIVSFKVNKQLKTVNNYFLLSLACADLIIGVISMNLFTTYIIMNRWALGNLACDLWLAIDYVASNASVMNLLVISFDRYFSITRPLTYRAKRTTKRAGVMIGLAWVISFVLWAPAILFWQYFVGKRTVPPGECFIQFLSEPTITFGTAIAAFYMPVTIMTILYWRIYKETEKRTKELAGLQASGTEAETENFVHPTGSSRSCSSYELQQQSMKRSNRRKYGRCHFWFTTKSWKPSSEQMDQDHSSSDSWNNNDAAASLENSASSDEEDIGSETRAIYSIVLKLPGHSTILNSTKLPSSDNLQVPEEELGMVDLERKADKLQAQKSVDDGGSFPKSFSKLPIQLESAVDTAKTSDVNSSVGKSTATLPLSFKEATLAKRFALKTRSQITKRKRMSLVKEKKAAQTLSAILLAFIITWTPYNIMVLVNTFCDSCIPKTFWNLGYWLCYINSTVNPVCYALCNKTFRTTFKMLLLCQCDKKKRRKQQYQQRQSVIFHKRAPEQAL
Sequence of 5-hydroxytryptamine receptor 2A (P14842 whole entry): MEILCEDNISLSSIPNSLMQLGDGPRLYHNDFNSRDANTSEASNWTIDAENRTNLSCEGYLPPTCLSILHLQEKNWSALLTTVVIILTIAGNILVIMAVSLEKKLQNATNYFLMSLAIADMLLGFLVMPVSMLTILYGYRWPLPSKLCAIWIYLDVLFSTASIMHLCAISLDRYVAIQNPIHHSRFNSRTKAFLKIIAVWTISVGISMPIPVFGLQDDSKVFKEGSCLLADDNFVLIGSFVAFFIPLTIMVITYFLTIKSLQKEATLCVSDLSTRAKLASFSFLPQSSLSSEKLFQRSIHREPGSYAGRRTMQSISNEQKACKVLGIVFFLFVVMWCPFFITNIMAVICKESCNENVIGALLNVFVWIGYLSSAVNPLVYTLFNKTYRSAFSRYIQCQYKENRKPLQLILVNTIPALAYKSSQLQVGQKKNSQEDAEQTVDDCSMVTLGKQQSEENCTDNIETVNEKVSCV

IC50 [1]: > 1000 nM | concentration at 4 h [2]: 16.8 nM | IC50 [3]: > 1000 nM | IC50 [4]: > 1000 nM | IC50 [5]: 100 nM | IC50 [6]: > 1000 nM | IC50 [7]: > 1000 nM | Kp at 4 h [8]: 4.4 | IC50 [9]: > 1000 nM | IC50 [10]: > 1000 nM | IC50 [11]: > 1000 nM | IC50 [12]: > 1000 nM | IC50 [13]: 1 ×10⁻⁶ mol/L | concentration at 4 h [14]: 70.2 nM | IC50 [15]: > 1000 nM | IC50 [16]: > 1000 nM | IC50 [17]: > 1000 nM | IC50 [20]: > 1.36 nM | inhibition [21]: 96.8%
SMILES: Nn1c(CCCCN2CCN(c3ccc4ccccc4n3)CC2)nc2c(c1=O)CCCC2
inhibition [18]: inactive | inhibition in vivo at 0.01 mg/kg [19]: ≤ 64% | deltaT [22]: -1.4 °C
